The record followed here is ChEMBL document CHEMBL3244396, “Synthesis and antileukemic activity of 5-substituted 2,3-dihydro-6,7-bis(hydroxymethyl)-1H-pyrrolizine diesters” (J Med Chem, 1977).

For series [1], the system named is Mus musculus. Briefly: Toxicity in female BDF1 mouse allografted with mouse L1210 cells assessed as animal survival at 200 mg/kg, ip administered daily for 9 days as Klucel suspension starting 24 hrs after tumor inoculation measured on fifth day. Type of series: organism-based. Further details: dose 200 mg/kg, route intraperitoneal. The conditions noted are these: in vivo. An outline of the steps: (§1)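 L1210 leukemia passaged as ascitic fluid and inoculated ip. Test agent given ip as a Klucel (hydroxypropylcellulose) suspension, nine daily doses starting 24 h after tumor inoculation. Acute toxicity read as toxicity-day survivors per group (out of 6), recorded on day 5. Animal weight difference T − C was also recorded. Follows NCI screening protocols.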

Series [2] deals with Mus musculus. Briefly: Toxicity in female BDF1 mouse allografted with mouse L1210 cells assessed as animal survival at 50 mg/kg, ip administered daily for 9 days as Klucel suspension starting 24 hrs after tumor inoculation measured on fifth day. Format: organism-based. Set-up: dose 50 mg/kg, route intraperitoneal. To be noted: in vivo. The method, boiled down:
as §1

The test system of series [3] is P388. The series can be described thus: Antitumor activity against mouse P388 cells allografted in female CDF1 mouse assessed as disease cures by measuring 30-days host survival at 400 mg/kg, ip administered daily for 9 days as saline with Tween-80 solution starting 24 hrs after tumor inoculation relative to control. To be noted: route intraperitoneal. Format: functional. An outline of the steps:
(§2)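 P388 ascitic cell inoculum given ip to CDF1 mice of the sex in each line. Nine daily ip doses in saline with Tween-80 as vehicle, starting 24 h after inoculation. Median survival time expressed as %T/C (>125 significant); "cure" defined as 30-day survival.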

Series [4] deals with P388. Briefly: Antitumor activity against mouse P388 cells allografted in female CDF1 mouse assessed as disease cures by measuring 30-days host survival at 100 mg/kg, ip administered daily for 9 days as saline with Tween-80 solution starting 24 hrs after tumor inoculation relative to control. Format: functional. The conditions noted are these: route intraperitoneal. An outline of the steps: as §2

The test system of series [5] is L1210. Briefly: Antileukemic activity against mouse L1210 cells allografted in female BDF1 mouse assessed as change in body weight at 100 mg/kg, ip administered daily for 9 days as Klucel suspension starting 24 hrs after tumor inoculation. Format: functional. The conditions noted are these: route intraperitoneal. The method, boiled down: (§3)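 Ascitic fluid carrying L1210 cells was inoculated ip. Compound was given ip as a Klucel (hydroxypropylcellulose) suspension in nine daily doses, starting 24 h after inoculation. Body-weight difference (treated minus control) was recorded on day 5. Survival was scored as %T/C of mean survival time.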

Series [6] has as its system L1210. The series can be described thus: Antileukemic activity against mouse L1210 cells allografted in female BDF1 mouse assessed as host mean survival time at 200 mg/kg, ip administered daily for 9 days as Klucel suspension starting 24 hrs after tumor inoculation relative to control. Type of series: functional. To be noted: route intraperitoneal. An outline of the steps:
(§4)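 L1210 leukemia given as an ascitic fluid cell inoculum, ip, to mice of the strain and sex in each line. Test material was given ip for nine daily doses starting 24 h after inoculation, in a Klucel (hydroxypropylcellulose) suspension. Read-out is mean survival time as %T/C versus controls, with >125 taken as significant.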

The test system of series [7] is P388. Briefly: Antitumor activity against mouse P388 cells allografted in female CDF1 mouse assessed as disease cures by measuring 30-days host survival at 200 mg/kg, ip administered daily for 9 days as saline with Tween-80 solution starting 24 hrs after tumor inoculation relative to control. Type of series: functional. To be noted: route intraperitoneal. The method, boiled down:
as §2

For series [8], the system named is L1210. Briefly: Antileukemic activity against mouse L1210 cells allografted in female BDF1 mouse assessed as host mean survival time at 50 mg/kg, ip administered daily for 9 days as Klucel suspension starting 24 hrs after tumor inoculation relative to control. Format: functional. The conditions noted are these: route intraperitoneal. An outline of the steps:
as §4

Series [9] relates to P388. Briefly: Antitumor activity against mouse P388 cells allografted in female CDF1 mouse assessed as change in body weight at 200 mg/kg, ip administered daily for 9 days as saline with Tween-80 solution starting 24 hrs after tumor inoculation. Type of series: functional. The conditions noted are these: route intraperitoneal. The method, boiled down: (§5)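 Ascitic fluid carrying P388 cells was inoculated ip. Compound was given ip in nine daily doses, starting 24 h after inoculation, in Klucel (hydroxypropylcellulose) suspension or in saline with Tween-80. Body-weight difference (treated minus control) was recorded on day 5. Survival was scored as %T/C of median survival time, and 30-day survival counted as cure.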

In series [10] the test system is L1210. The series can be described thus: Antileukemic activity against mouse L1210 cells allografted in female BDF1 mouse assessed as host mean survival time at 100 mg/kg, ip administered daily for 9 days as Klucel suspension starting 24 hrs after tumor inoculation relative to control. The conditions noted are these: route intraperitoneal. Type of series: functional. An outline of the steps: as §4

The subject of series [11] is P388. The series can be described thus: Antitumor activity against mouse P388 cells allografted in female CDF1 mouse assessed as change in body weight at 100 mg/kg, ip administered daily for 9 days as saline with Tween-80 solution starting 24 hrs after tumor inoculation. The conditions noted are these: route intraperitoneal. Type of series: functional. An outline of the steps:
as §5

Series [12] concerns Mus musculus. The series can be described thus: Toxicity in female CDF1 mouse allografted with mouse P388 cells assessed as animal survival at 200 mg/kg, ip administered daily for 9 days as saline with Tween-80 solution starting 24 hrs after tumor inoculation. Type of series: organism-based. Further details: dose 200 mg/kg, route intraperitoneal. To be noted: in vivo. The method, boiled down: (§6)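 P-388 leukemia ascitic fluid implanted ip. Compound dosed ip in saline with Tween-80 vehicle, once daily for nine doses from 24 h after tumor inoculation. Acute toxicity scored as toxicity-day survivors per group. Survival was followed up to 30 days, with 30-day survival counted as "cure". Follows NCI screening protocols.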

In series [13] the test system is Mus musculus. Briefly: Toxicity in female CDF1 mouse allografted with mouse P388 cells assessed as animal survival at 400 mg/kg, ip administered daily for 9 days as saline with Tween-80 solution starting 24 hrs after tumor inoculation. The conditions noted are these: in vivo. Format: organism-based. Set-up: dose 400 mg/kg, route intraperitoneal. The method, boiled down: as §6

The subject of series [14] is L1210. The series can be described thus: Antileukemic activity against mouse L1210 cells allografted in female BDF1 mouse assessed as change in body weight at 50 mg/kg, ip administered daily for 9 days as Klucel suspension starting 24 hrs after tumor inoculation. Format: functional. To be noted: route intraperitoneal. An outline of the steps: as §3
Series [15] concerns Mus musculus. The series can be described thus: Toxicity in female CDF1 mouse allografted with mouse P388 cells assessed as animal survival at 100 mg/kg, ip administered daily for 9 days as saline with Tween-80 solution starting 24 hrs after tumor inoculation. The conditions noted are these: in vivo. Type of series: organism-based. Further details: dose 100 mg/kg, route intraperitoneal. The method, boiled down:
as §6

Series [16] concerns L1210. The series can be described thus: Antileukemic activity against mouse L1210 cells allografted in female BDF1 mouse assessed as change in body weight at 200 mg/kg, ip administered daily for 9 days as Klucel suspension starting 24 hrs after tumor inoculation. Format: functional. The conditions noted are these: route intraperitoneal. The method, boiled down:
as §3

Series [17] has as its system Mus musculus. Briefly: Toxicity in female BDF1 mouse allografted with mouse L1210 cells assessed as animal survival at 100 mg/kg, ip administered daily for 9 days as Klucel suspension starting 24 hrs after tumor inoculation measured on fifth day. Format: organism-based. Set-up: dose 100 mg/kg, route intraperitoneal. To be noted: in vivo. An outline of the steps: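 Female BDF1 mice bearing ip ascitic L1210 inoculum got nine daily ip doses in a Klucel suspension, starting 24 h after tumor inoculation. Toxicity was scored as toxicity-day survivors out of the group, recorded on the fifth day. Animal weight difference (T − C) was also tabulated.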

Series [18] concerns P388. The series can be described thus: Antitumor activity against mouse P388 cells allografted in female CDF1 mouse assessed as change in body weight at 400 mg/kg, ip administered daily for 9 days as saline with Tween-80 solution starting 24 hrs after tumor inoculation. Format: functional. To be noted: route intraperitoneal. An outline of the steps: as §5

Regarding `COC(=O)c1c(C(=O)OC)c(-c2ccc(Cl)c(Cl)c2)n2c1CCC2`, the Activity entry is reported as “Non-toxic” in the series with Mus musculus [1]; “Non-toxic” in the series with Mus musculus [2]; 3.4 g in the series with L1210 [5]; 0.2 g in the series with P388 [9]; 0.2 g with P388 [11]; “Non-toxic” in the series with Mus musculus [12]. Besides, the Activity result in the series on Mus musculus [13] is reported as “Non-toxic”; in the series with L1210 [14] it was 2.8 g; in the series with Mus musculus [15], “Non-toxic”; in the series on L1210 [16], 1.1 g; in the series on Mus musculus [17], “Non-toxic”; with P388 [18], -0.2 g. Moreover, the T/C with P388 [3] came out at 88%; in the series with P388 [4], 87%; in the series with L1210 [6], 98%; in the series on P388 [7], 89%; with L1210 [8] it was 91%; in the series on L1210 [10], 88%.

In general, T/C refers to the ratio of treated to control.
